From ChEMBL document CHEMBL1134785, “Synthesis and biological evaluation of prostaglandin-F alkylphosphinic acid derivatives as bone anabolic agents for the treatment of osteoporosis” (J Med Chem, 2001)

What was measured:
[1] = target: Prostaglandin E2 receptor EP2 subtype (Homo sapiens, UniProt P43116); test: In vitro binding at EP2 human prostaglandin receptor
Method in brief: (§1)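 Receptors stably expressed in CHO cells, collected 4-5 days after seeding. Membranes made by lysis (Tris, EDTA, protease inhibitors) and 100000g pellet, then resuspended at 1 mg protein/mL in TME. Radioligands at 5 nM: [3H]PGE2 for EP2/EP3/EP4, [3H]Iloprost for IP, [3H]SQ-29548 for TP. Competition binding with filtration and counting.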

[2] = target: Prostacyclin receptor (Homo sapiens, UniProt P43119); test: In vitro binding at prostanoid IP receptor using [3H]iloprost as radioligand; method in brief: as §1
Prostacyclin receptor, sequence (P43119 whole entry): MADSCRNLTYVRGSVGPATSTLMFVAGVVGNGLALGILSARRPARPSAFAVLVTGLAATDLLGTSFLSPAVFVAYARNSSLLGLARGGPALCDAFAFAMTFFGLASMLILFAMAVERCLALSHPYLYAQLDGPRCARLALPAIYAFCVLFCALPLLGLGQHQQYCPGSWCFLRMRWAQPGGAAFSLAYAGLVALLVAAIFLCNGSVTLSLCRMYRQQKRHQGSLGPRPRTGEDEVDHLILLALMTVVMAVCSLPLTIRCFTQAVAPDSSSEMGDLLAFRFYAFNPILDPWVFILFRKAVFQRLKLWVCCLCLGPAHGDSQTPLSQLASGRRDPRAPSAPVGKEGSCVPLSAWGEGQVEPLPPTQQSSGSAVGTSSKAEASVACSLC

[3] = system: Rattus norvegicus; test: Mineralizing surface/bone surface(%) measured Histomorphometrically after a dose of 100 ug/kg in proximal tibial metaphysis; type: functional
Method in brief: (§2)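 Ovariectomized six-month-old rats, 6-8 per group, were dosed subcutaneously once daily at 0.01–3.0 mg/kg for 60 days, starting 60 days after surgery. Vehicle was acetate-buffered saline, methylcellulose and polyoxyethylenesorbitan monooleate. Labels were xylenol orange 90 mg/kg pretreatment and calcein 10 mg/kg at 14 and 4 days before necropsy. Histomorphometry covered the proximal tibial metaphysis, 1–4 mm distal to the growth plate–metaphyseal junction. ANOVA/LSD versus vehicle.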

[4] = system: Rattus norvegicus; test: Bone Volume /Tissue Volume (%)measured using micro Computed Tomography(CT) after a dose of 100 ug/kg in Vertebral Bone; type: functional; details: at 100 µg/kg
[5] = system: Rattus norvegicus; test: Mineralizing surface/bone surface(%) measured Histomorphometrically after a dose of 30 ug/kg in proximal tibial metaphysis; type: functional; method in brief: as §2
[6] = system: Rattus norvegicus; test: Bone formation rate/bone volume (%/year) bone measured histomorphometrically after a dose of 3000 ug/kg in proximal tibial metaphysis; type: functional; details: at 3000 µg/kg
[7] = system: Rattus norvegicus; test: Bone formation rate/tissue volume (%/year) bone measured histomorphometrically after a dose of 100 ug/kg in proximal tibial metaphysis; type: functional; details: at 100 µg/kg
[8] = system: Rattus norvegicus; test: Bone formation rate/tissue volume (%/year) bone measured histomorphometrically after a dose of 300 ug/kg in proximal tibial metaphysis; type: functional; details: at 300 µg/kg
[9] = system: Rattus norvegicus; test: Directly measured thickness(um) using micro Computed Tomography(CT) after a dose of 100 ug/kg in Vertebral Bone; type: functional
Method in brief: (§3)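 Micro-CT of the fifth lumbar vertebra, measuring cancellous bone volume and architecture. Rats were 6 months old, OVX 60 days before treatment, then dosed daily for 60 days. Test-agent doses were 10–3000 µg/kg, given as a once-daily subcutaneous injection; 6 mg/kg/day was given to the positive-control group. Groups were compared with vehicle by ANOVA plus LSD test.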

[10] = system: Rattus norvegicus; test: Derived trabecular thickness (um) measured using micro Computed Tomography(CT) after a dose of 30 ug/kg in Vertebral Bone; type: functional, Trabecula; method in brief: as §3
[11] = system: Rattus norvegicus; test: Endosteal eroded surface(%) measured Histomorphometrically after a dose of 10 ug/kg in tibial diaphysis; type: functional
Method in brief: (§4)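 Tibial histomorphometry in 6-month-old rats, OVX 60 days before treatment, then daily injection for 60 days. Vehicle was acetate-buffered saline with methylcellulose and polyoxyethylenesorbitan monooleate. Rats received xylenol orange 90 mg/kg before treatment and calcein 10 mg/kg at 14 and 4 days pre-sacrifice. Rats were killed by cardiac puncture under ketamine/xylazine. Groups were compared with vehicle by ANOVA plus LSD test.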

[12] = system: Rattus norvegicus; test: Endosteal eroded surface(%) measured Histomorphometrically after a dose of 30 ug/kg in tibial diaphysis; type: functional; method in brief: as §4
[13] = system: Rattus norvegicus; test: Endosteal eroded surface(%) measured Histomorphometrically after a dose of 300 ug/kg in tibial diaphysis; type: functional; method in brief: as §4
[14] = system: Rattus norvegicus; test: Endosteal eroded surface(%) measured Histomorphometrically after a dose of 3000 ug/kg in tibial diaphysis; type: functional; method in brief: as §4
[15] = system: Rattus norvegicus; test: Endosteal mineralizing surface Histomorphometrically after a dose of 10 ug/kg in tibial diaphysis; type: functional
Method in brief: (§5)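 Six-month-old rats, bilaterally ovariectomized, 6-8 per group, on natural chow. After 60 days they received once-daily subcutaneous dosing for 60 days at 0.01–3.0 mg/kg. Vehicle was acetate-buffered saline with methylcellulose and polyoxyethylenesorbitan monooleate. Labels were xylenol orange 90 mg/kg before treatment and calcein 10 mg/kg 14 and 4 days before sacrifice. Tibial histomorphometry was read under fluorescent light, with ANOVA/LSD versus vehicle.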

[16] = system: Rattus norvegicus; test: Mineral apposition rate ([…])bone measured Histomorphometrically after a dose of 3000 ug/kg in tibial diaphysis; type: functional; method in brief: as §5
[17] = system: Rattus norvegicus; test: Endosteal mineralizing surface Histomorphometrically after a dose of 300 ug/kg in tibial diaphysis; type: functional; method in brief: as §5
[18] = system: Rattus norvegicus; test: Mineral apposition rate ([…])bone measured Histomorphometrically after a dose of 300 ug/kg in proximal tibial metaphysis; type: functional; method in brief: as §2
[19] = system: Rattus norvegicus; test: Trabecular thickness […] measured Histomorphometrically after a dose of 30 ug/kg in proximal tibial metaphysis; type: functional, Trabecula
Method in brief: (§6)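 Six-month-old rats were ovariectomized, and 60 days later daily subcutaneous dosing began for 60 days, with vehicle of acetate-buffered saline, methylcellulose and polysorbate. Xylenol orange (90 mg/kg) labelled bone pre-treatment and calcein (10 mg/kg) 14 and 4 days pre-sacrifice. Histomorphometry covered the proximal tibial metaphysis 1-4 mm distal to the growth plate-metaphyseal junction. Groups were 6-8 rats, compared by ANOVA/LSD vs vehicle.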

[20] = system: Rattus norvegicus; test: Trabecular thickness […] measured Histomorphometrically after a dose of 3000 ug/kg in proximal tibial metaphysis; type: functional, Trabecula; method in brief: as §6
[21] = system: Rattus norvegicus; test: connectivity density (mm-3) using micro Computed Tomography(CT) after a does of 10 ug/kg in Vertebral Bone; type: functional
Method in brief: (§7)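 Rats were ovariectomized at 6 months of age and, after 60 days, dosed subcutaneously once daily for 60 days, with vehicle of acetate-buffered saline, methylcellulose and polysorbate. At necropsy the fifth lumbar vertebra was scanned by micro-CT to obtain cancellous architecture. Groups were 6-8 rats; results were compared to vehicle by ANOVA with least significant difference test.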

[22] = system: Rattus norvegicus; test: connectivity density (mm-3) using micro Computed Tomography(CT) after a does of 1000 ug/kg in Vertebral Bone; type: functional; method in brief: as §7
[23] = system: Rattus norvegicus; test: Tissue area (mm) measured Histomorphometrically after a dose of 100 ug/kg in tibial diaphysis; type: functional
Method in brief: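 Rats on natural chow (1.46% Ca) were bilaterally ovariectomized at 6 months and left untreated for 60 days. They then received once-daily subcutaneous doses for 60 days, with vehicle of acetate-buffered saline, methylcellulose and polysorbate. Xylenol orange (90 mg/kg) was given before treatment and calcein (10 mg/kg) 14 and 4 days before sacrifice. Tibiae were analysed by fluorescent histomorphometry, 6-8 rats/group, ANOVA/LSD vs vehicle.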

[24] = target: T1, Thromboxane A2 receptor (Homo sapiens, UniProt P21731); test: In vitro binding at TP human prostaglandin receptor using [3H]SQ-29,548 as radioligand; method in brief: as §1
T1 sequence (P21731 whole entry): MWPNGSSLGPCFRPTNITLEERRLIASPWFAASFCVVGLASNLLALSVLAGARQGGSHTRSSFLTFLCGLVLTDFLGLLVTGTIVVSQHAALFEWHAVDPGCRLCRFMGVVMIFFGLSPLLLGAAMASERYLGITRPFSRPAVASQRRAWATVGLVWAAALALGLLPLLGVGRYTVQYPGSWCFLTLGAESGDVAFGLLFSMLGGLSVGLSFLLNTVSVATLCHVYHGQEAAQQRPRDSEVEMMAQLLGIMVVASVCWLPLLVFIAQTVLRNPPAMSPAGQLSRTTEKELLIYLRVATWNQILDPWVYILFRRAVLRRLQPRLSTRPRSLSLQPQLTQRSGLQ

Prostaglandin E2 receptor EP2 subtype, sequence (P43116 whole entry): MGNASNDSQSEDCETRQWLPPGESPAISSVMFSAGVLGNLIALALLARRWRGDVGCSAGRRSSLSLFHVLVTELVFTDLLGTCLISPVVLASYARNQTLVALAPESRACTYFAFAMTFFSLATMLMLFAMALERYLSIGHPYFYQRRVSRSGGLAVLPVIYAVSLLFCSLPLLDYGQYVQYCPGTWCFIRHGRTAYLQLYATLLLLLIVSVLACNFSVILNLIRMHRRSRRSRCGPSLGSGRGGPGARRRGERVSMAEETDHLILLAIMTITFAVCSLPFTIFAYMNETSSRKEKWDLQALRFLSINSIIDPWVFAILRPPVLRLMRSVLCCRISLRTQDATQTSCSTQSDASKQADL

Work on `CP(=O)(O)CCC/C=C\C[C@@H]1[C@@H](/C=C/[C@@H](O)COc2ccccc2)[C@H](O)C[C@@H]1O` yielded an IC50 [1] greater than 10 µM, an IC50 [2] greater than 10 µM and an Activity [3] of 27.11%. It also gave an Activity [4] of 38.04%, an Activity [5] of 30.59% and an Activity [6] of 247.55%. For the same molecule, the Activity [7] was 18.23%, the Activity [8] was 18.03% and the Directly measured thickness [9] was 127 µm. The Derived trabecular thickness [10] was 77.8 µm, the Endosteal eroded surface [11] was 11.83% and the Endosteal eroded surface [12] was 2.01%. The Endosteal eroded surface [13] was 1.32%, the Endosteal eroded surface [14] was 2.2% and the Endosteal mineralizing surface [15] was 46.62%. The Mineral apposition rate [16] was 1.03 µm/day, the Endosteal mineralizing surface [17] was 29.02% and the Mineral apposition rate [18] was 0.98 µm/day. For the same molecule, the Trabecular thickness [19] was 41.2 µm, the Trabecular thickness [20] was 55.8 µm and the Connectivity density [21] was 60.28 mm**-3. The Connectivity density [22] was 59.66 mm**-3, the Tissue area [23] was 4.95 mm and the IC50 [24] was greater than 10 µM.
